The source made the active and inactive calls. No cut-off for these calls is given here.
Experiments:
[1] = biological target: T1, Epidermal growth factor receptor (Homo sapiens, UniProt P00533); test: Inhibition of EGFR in human NCI-H1975 cells assessed as reduction in AKT phosphorylation at S473 residues at 0.5 to 5 uM after 48 hrs by Western blot analysis; type: cell-based; details: dose 0.5-5 µM
Outline: (§1)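 Cells were treated with compound for 48 h and lysed on ice for 30 min in RIPA buffer with protease and phosphatase inhibitors. Lysates were cleared at 14000 g, 4 °C, and protein quantified by BCA. Samples were boiled in loading buffer, run on 10–12% SDS-PAGE and transferred to PVDF. Membranes were blocked 2 h, incubated in primary antibody overnight at 4 °C, then in secondary antibody 2 h at room temperature.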

NCI-H838 = test: Antiproliferation activity against human NCI-H838 cells incubated for 72 hrs by MTT assay; type: functional, cell-based; details: NCI-H838, 72 h
[2] = biological target: T1, Epidermal growth factor receptor; test: Inhibition of EGFR (unknown origin) by mobility shift assay
[3] = biological target: T1, Epidermal growth factor receptor; test: Inhibition of EGFR in human NCI-H1975 cells assessed as reduction in EGFR phosphorylation at Tyr-1173 residues after 48 hrs by Western blot analysis; type: cell-based; details: dose 0.5-5 µM; outline: as §1
SK-BR-3 = test: Antiproliferation activity against human SK-BR-3 cells incubated for 72 hrs by MTT assay; type: functional, cell-based; details: SK-BR-3, 72 h
Outline: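 MTT assay. About 0.5–1 × 10⁴ cells/well were pre-incubated 12 h at 37 °C in 5% CO₂, then exposed to a concentration series of compound for 72 h. Formazan was dissolved in DMSO and absorbance read at 490 nm. Three wells per condition, three independent experiments. IC50 is the mean ± SD from the dose-response curves.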

NCI-H1975 [4] = test: Induction of apoptosis in human NCI-H1975 cells assessed as necrotic cells at 0.5 uM incubated for 48 hrs by propidium iodide and annexin-V FITC staining based flow cytometry (Rvb =0.18% ); type: functional
NCI-H1975 [5] = test: Induction of apoptosis in human NCI-H1975 cells assessed as early apoptotic cells at 5 uM incubated for 48 hrs by propidium iodide and annexin-V FITC staining based flow cytometry (reference value: 6.67 %); type: functional
Histone deacetylase 1 = Histone deacetylase 1 (Homo sapiens, UniProt Q13547); test: Inhibition of HDAC1 (unknown origin)
NCI-H1975 [6] = test: Induction of apoptosis in human NCI-H1975 cells assessed as increase in cleaved-caspase 3 level at 0.5 to 5 uM after 48 hrs by Western blot analysis; type: functional, cell-based; details: dose 0.5-5 µM; outline: as §1
NCI-H1975 [7] = test: Down regulation of EGFR protein expression in human NCI-H1975 cells at 0.5 to 5 uM after 48 hrs by Western blot analysis; type: functional, cell-based; details: dose 0.5-5 µM; outline: as §1
[8] = biological target: Receptor tyrosine-protein kinase erbB-2 (Homo sapiens, UniProt P04626); test: Inhibition of HER2 (unknown origin) by mobility shift assay
Outline: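 In vitro kinase activity was measured by mobility shift assay, run by a contract provider.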

T1 sequence (P00533 whole entry): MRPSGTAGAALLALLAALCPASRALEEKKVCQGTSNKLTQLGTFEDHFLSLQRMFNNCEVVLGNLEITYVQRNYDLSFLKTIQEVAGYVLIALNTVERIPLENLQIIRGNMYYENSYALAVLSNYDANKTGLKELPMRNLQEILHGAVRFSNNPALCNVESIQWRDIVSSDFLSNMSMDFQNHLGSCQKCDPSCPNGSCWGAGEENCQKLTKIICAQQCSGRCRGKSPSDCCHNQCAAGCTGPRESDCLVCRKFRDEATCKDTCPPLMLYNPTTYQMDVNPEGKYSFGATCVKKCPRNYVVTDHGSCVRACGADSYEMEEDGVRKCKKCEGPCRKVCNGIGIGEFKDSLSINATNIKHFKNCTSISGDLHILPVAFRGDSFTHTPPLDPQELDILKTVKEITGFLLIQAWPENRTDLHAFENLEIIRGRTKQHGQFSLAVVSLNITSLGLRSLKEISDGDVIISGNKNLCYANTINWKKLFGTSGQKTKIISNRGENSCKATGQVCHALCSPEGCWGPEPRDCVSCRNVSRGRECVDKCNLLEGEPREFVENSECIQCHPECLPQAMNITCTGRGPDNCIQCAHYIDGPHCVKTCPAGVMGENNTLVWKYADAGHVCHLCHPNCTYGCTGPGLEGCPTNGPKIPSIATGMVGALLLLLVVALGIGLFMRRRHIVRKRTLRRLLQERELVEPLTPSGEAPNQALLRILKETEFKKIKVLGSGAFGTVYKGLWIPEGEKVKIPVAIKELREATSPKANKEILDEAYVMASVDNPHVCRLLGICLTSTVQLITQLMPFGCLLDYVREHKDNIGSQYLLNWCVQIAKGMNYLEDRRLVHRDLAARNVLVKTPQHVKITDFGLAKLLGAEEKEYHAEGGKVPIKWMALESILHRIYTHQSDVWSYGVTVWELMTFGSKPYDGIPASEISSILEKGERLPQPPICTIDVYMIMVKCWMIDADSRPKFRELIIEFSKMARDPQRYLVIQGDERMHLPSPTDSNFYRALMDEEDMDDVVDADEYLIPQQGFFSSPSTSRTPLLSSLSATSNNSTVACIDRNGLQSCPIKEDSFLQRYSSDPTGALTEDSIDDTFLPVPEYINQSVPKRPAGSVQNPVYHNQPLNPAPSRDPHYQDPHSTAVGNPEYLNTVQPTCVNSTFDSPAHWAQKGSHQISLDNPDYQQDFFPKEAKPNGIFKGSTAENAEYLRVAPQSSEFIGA
Chain of Receptor tyrosine-protein kinase erbB-2 (P04626 whole entry): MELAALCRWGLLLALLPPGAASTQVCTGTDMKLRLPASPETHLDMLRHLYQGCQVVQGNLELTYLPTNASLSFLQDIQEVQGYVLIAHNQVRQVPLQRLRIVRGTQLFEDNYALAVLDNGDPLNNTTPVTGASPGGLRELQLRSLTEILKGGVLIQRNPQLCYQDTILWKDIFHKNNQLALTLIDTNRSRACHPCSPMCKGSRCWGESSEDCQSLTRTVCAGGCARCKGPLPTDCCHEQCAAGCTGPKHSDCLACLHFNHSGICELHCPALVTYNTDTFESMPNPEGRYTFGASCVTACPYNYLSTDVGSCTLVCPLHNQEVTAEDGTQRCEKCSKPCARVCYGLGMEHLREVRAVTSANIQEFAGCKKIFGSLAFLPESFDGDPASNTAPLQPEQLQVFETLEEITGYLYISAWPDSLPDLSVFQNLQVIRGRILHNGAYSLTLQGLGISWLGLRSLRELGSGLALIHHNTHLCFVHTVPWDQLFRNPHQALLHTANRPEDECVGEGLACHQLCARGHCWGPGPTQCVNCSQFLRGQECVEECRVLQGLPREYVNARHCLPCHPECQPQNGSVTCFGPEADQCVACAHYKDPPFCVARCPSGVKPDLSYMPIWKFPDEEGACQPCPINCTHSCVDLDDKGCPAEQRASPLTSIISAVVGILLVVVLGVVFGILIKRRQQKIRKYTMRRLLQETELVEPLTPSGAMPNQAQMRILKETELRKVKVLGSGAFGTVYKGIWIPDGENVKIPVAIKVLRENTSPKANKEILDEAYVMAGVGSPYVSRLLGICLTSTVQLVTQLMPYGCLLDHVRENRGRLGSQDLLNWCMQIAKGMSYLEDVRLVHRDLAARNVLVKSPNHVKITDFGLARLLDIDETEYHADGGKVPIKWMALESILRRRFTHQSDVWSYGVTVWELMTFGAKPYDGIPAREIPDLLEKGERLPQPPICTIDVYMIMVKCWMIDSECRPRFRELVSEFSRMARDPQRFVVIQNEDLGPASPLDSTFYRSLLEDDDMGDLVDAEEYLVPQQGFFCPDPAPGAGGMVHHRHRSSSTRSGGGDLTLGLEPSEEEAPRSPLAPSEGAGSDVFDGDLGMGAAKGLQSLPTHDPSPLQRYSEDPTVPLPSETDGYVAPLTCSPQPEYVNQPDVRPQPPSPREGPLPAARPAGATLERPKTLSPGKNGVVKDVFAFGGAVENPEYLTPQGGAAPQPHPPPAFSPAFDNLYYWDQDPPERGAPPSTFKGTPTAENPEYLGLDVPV
Chain of Histone deacetylase 1 (Q13547 whole entry): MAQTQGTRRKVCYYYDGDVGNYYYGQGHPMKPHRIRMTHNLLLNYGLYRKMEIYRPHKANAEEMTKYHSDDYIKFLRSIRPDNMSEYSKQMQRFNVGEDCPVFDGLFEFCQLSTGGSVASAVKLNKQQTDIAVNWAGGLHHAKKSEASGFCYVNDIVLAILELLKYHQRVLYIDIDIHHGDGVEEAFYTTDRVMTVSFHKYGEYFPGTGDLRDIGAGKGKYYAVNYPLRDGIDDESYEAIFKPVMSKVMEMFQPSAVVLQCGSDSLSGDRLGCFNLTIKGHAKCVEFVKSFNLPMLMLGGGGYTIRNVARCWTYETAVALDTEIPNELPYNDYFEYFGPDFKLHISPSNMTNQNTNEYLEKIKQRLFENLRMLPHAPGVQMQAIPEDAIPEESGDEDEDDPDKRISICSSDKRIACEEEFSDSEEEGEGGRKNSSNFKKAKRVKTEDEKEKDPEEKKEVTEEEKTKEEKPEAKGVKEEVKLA

inhibition [1]: Active
IC50 (NCI-H838): > 50000 nM
IC50 [2]: 0.35 nM
inhibition [3]: Dose-dependent effect
IC50 (SK-BR-3): 30800 nM
IC50 (Histone deacetylase 1): 75 nM
IC50 [8]: 5.7 nM
Compound: C=CC(=O)Nc1cc2c(Nc3ccc(F)c(Cl)c3)ncnc2cc1OCc1cn(CCCC(=O)NO)nn1
Activity (NCI-H1975 [4]): 0.08%
Activity (NCI-H1975 [5]): 35.22%
Activity (NCI-H1975 [6]): Active
Activity (NCI-H1975 [7]): Active

From ChEMBL document CHEMBL4732162, “Design, synthesis and evaluation of novel ErbB/HDAC multitargeted inhibitors with selectivity in EGFR mutant cell lines” (Eur J Med Chem, 2021)
